# Experimental data from different studies.
# Read-out: enzyme activity
# Action: inhibitor
# CHEK2: Serine/threonine-protein kinase Chk2 (CHEK2, Homo sapiens, UniProt O96017)
# CHEK2 R145W: Serine/threonine-protein kinase Chk2 (CHEK2, Homo sapiens, UniProt O96017, R145W)
Structure (SMILES),target,method,concentration,remaining activity
FC(F)c1nc2ccccc2n1-c1nc(N2CCOCC2)nc(N2CCOCC2)n1,CHEK2,,10 µM,88%
Cc1ccc(C(=O)Nc2ccc(CN3CCN(C)CC3)c(C(F)(F)F)c2)cc1C#Cc1cnc2cccnn12,CHEK2,,23.5 nM,98%
O=C(Nc1cnn(-c2csc(C(=O)NC3COC3)c2)c1)Nc1ccccc1Cl,CHEK2,,5 µM,97.8%
COc1cc(Nc2cnc(C#N)c(O[C@H](C)CN(C)C)n2)ncc1-c1cnn(C)c1,CHEK2,radiometric,1 µM,81%
CC(C)(C)c1nc2c(s1)c1nc(N)ncc1c1ccc(NS(=O)(=O)c3c(F)cccc3F)c(F)c12,CHEK2,radiometric,1 µM,72%
Oc1cccc(-c2nc(N3CCOCC3)c3oc4ncccc4c3n2)c1,CHEK2,,10 µM,85%
Cc1ccc(NC(=O)c2ccc(C)c(C(F)(F)F)c2)cc1C#Cc1nn(C2CCC(O)CC2)c2ncnc(N)c12 (stereo not drawn),CHEK2 R145W,,10 µM,102%
Nc1nc(NC2CCCCC2)sc1C(=O)c1ccccc1,CHEK2,,10 µM,61%
COc1cc(Cl)c(C(=O)N[C@@H](CN[C@H]2CC[C@@H](N)CC2)Cc2ccc(C#N)cc2)cc1-c1ccc(CN[C@H](C)c2ccc(C)cc2)o1,CHEK2,,1 µM,98%
Cc1cnc(NC2CCOCC2)nc1-n1cnc(C(=O)NC(CN)c2cc(F)cc(Cl)c2)c1 (stereo not drawn),CHEK2 R145W,radiometric,1 µM,79%
CCCOc1ccc(OC)c(F)c1C(=O)c1ccc(C(=O)N[C@@H]2CNC[C@H]2NC(=O)c2ccc3[nH]ncc3c2)cc1,CHEK2,,10 µM,13%
Nc1nc(Nc2ccccc2)sc1C(=O)c1c(F)cccc1F,CHEK2,,10 µM,30%
